The nature of data set [1]: Plasma protein binding in rat at 2 uM incubated for 4 to 24 hrs by equilibrium dialysis method. In kind it is ADME, cell-free. Particulars: time 4-24 hrs, read-out: PPB (converted). A digest of the protocol:
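Rapid equilibrium dialysis in mouse, rat, dog, monkey or human plasma for 4 or 24 h at 2 μM.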
On the technique in general: Equilibrium dialysis compares concentrations on both sides of a semipermeable membrane.

A short description of data set [2]: Apparent permeability across apical to basal side in human Caco-2 cells at 2 uM incubated for 1 hr. The data set is classed as ADME, cell-based. A digest of the protocol:
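Bidirectional transport across Caco-2 cells in HBSS, pH 7.4, 0.1% final DMSO. Compound was tested at 1 or 2 μM for 1 h at 37 °C, 5% CO2. Apical and basal samples gave apparent permeability A→B and B→A, and the efflux ratio.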
For orientation: Passage across Caco-2 layers is used to estimate intestinal permeability.

A short description of data set [3]: Prodrug conversion in Sprague-Dawley rat assessed as formation of N-(3-cyano-4-fluorophenyl)-4-(2-((3-ethynyloxetan-3-yl)amino)-2-oxoacetyl)-1,3,5-trimethyl-1H-pyrrole-2-carboxamide metabolite at 37.8 mg/kg, po measured for 24 hrs. The data set is classed as ADME, organism-based. To be noted: in vivo. A digest of the protocol:
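Single oral prodrug dose at molar equivalent of 30 mg/kg (rats) or […] of parent in 95% PEG 400/5% copovidone; whole blood collected into 4 volumes 75% MeOH/25% acetonitrile, centrifuged, parent quantified by LC-MS/MS; noncompartmental PK analysis.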

The nature of data set [4]: AUC (infinity) in Sprague-Dawley rat at 5 mg/kg, po by LC-MS/MS analysis. The data set is classed as ADME, organism-based. To be noted: in vivo. A digest of the protocol:
(§1)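 Single dose to fasted male C57BL6 mice, Sprague-Dawley rats, beagle dogs and cynomolgus monkeys, either IV at 1 mg/kg or PO as a solution at 5 mg/kg, in 80% PEG 400 in water. Plasma concentrations were measured by LC-MS/MS. PK parameters come from noncompartmental analysis using nominal doses and nominal sampling times.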

A short description of data set [5]: AUC (infinity) in C57BL/6J mouse at 5 mg/kg, po by LC-MS/MS analysis. The data set is classed as ADME, organism-based. Particulars: in vivo. A digest of the protocol:
as §1

The nature of data set [6]: AUC (infinity) in Beagle dog at 1 mg/kg, iv by LC-MS/MS analysis. The data set is classed as ADME, organism-based, Canis lupus familiaris. To be noted: in vivo. A digest of the protocol:
as §1

Data set [7] can be described thus: Cmax in Cynomolgous monkey at 5 mg/kg, po by LC-MS/MS analysis. The data set is classed as ADME, organism-based, Macaca fascicularis. Particulars: cynomolgus monkey, in vivo. A digest of the protocol: as §1
Data set [8] is described as follows: Tmax in C57BL/6J mouse at 5 mg/kg, po by LC-MS/MS analysis. The data set is classed as ADME, organism-based. Particulars: in vivo. A digest of the protocol:
(§2)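 Fasted males (C57BL6 mice, Sprague−Dawley rats, beagle dogs, cynomolgus monkeys) given a single oral solution dose of 5 mg/kg in 80% PEG 400 in water. Plasma sampled over time, analysed by LC-MS/MS. Noncompartmental analysis used nominal doses and nominal sampling times.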

The nature of data set [9]: Volume of distribution at steady state in Sprague-Dawley rat at 1 mg/kg, iv by LC-MS/MS analysis. To be noted: in vivo, read-out: Vdss. The data set is classed as ADME, organism-based. A digest of the protocol: (§3)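 Fasted males (C57BL6 mice, Sprague−Dawley rats, beagle dogs, cynomolgus monkeys) given a single IV dose of 1 mg/kg in 80% PEG 400 in water. Plasma concentrations measured by LC-MS/MS. Vss derived by noncompartmental analysis using nominal dose and nominal sampling times.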

In data set [10] the test system is Hepatitis B virus. As to the kind of experiment: Antiviral activity against HBV infected in human primary hepatocyte cells assessed as decrease in HBsAg level pre-infected cells with virus followed by compound treatment for 3 days and subsequent replacement of medium with compound measured after 4 days by CLIA. In kind it is functional, organism-based.
Data set [11] has as its system Mus musculus. The data set can be described thus: Effect on HBeAg level in C57BL/6 mouse infected with AAV-Hepatitis B virus at 15 mg/kg, po bid for 56 days followed by induction of compound washout period for 14 days. The data set is classed as functional, organism-based. Particulars: time 70.0 day.
The nature of data set [12]: Clearance in Cynomolgous monkey at 1 mg/kg, iv by LC-MS/MS analysis. The data set is classed as ADME, organism-based, Macaca fascicularis. Particulars: cynomolgus monkey, in vivo. A digest of the protocol:
as §1

Data set [13] is described as follows: Effect on cell proliferation in bone marrow (unknown origin) upto 10 uM. The data set is classed as toxicity, tissue-based.
Data set [14] in a line: AUC (infinity) in C57BL/6J mouse at 1 mg/kg, iv by LC-MS/MS analysis. In kind it is ADME, organism-based. To be noted: in vivo. A digest of the protocol: as §1
The nature of data set [15]: Plasma protein binding in mouse at 1 uM incubated for 4 to 24 hrs by equilibrium dialysis method. In kind it is ADME, cell-free. To be noted: time 4-24 hrs, read-out: PPB (converted). A digest of the protocol: (§4)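 Rapid equilibrium dialysis in mouse, rat, dog, monkey or human plasma for 4 or 24 h; test concentrations 1, […].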
A short description of data set [16]: Volume of distribution at steady state in Beagle dog at 1 mg/kg, iv by LC-MS/MS analysis. In kind it is ADME, organism-based, Canis lupus familiaris. To be noted: in vivo, read-out: Vdss. A digest of the protocol:
as §3

Data set [17] can be described thus: Tmax in Beagle dog at 5 mg/kg, po by LC-MS/MS analysis. The data set is classed as ADME, organism-based, Canis lupus familiaris. Particulars: in vivo. A digest of the protocol: as §2
The test system of data set [18] is Hepatitis B virus. The data set can be described thus: Antiviral activity against HBV infected in human HepG2.117 cells by qPCR analysis. The data set is classed as functional, organism-based. A digest of the protocol:
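HepG2.117 cells (integrated genotype D HBV genome, Tet-off promoter; kept in 1 μg/mL doxycycline) were seeded at 20,000 cells/well and given serial compound dilutions (2% DMSO) for 3 days at 37 °C. Lysates were taken in 0.33% NP40. Intracellular HBV DNA was quantified by qPCR and EC50/EC90 derived. For serum shift, 40% human serum was present during incubation. Mean ± SEM, n=3 (serum) or 13.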

Data set [19] in a line: Half life in Sprague-Dawley rat at 5 mg/kg, po by LC-MS/MS analysis. The data set is classed as ADME, organism-based. Particulars: in vivo. A digest of the protocol:
as §1

Data set [20] addresses Organic anion transporter 3 (Homo sapiens, UniProt Q8TCC7). The data set can be described thus: Inhibition of OAT3 (unknown origin) transfected in HEK293 cells. The data set is classed as cell-based. A digest of the protocol: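 HEK-293 cells transfected with the uptake transporter; uptake of known probe substrates measured with test compound at eight concentrations (0.0229–50.0 μM or 0.0457–100 μM); inhibition at each concentration used to calculate IC50.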

Data set [21] is described as follows: Effect on mitochondrial activity in human HepG2 cells upto 10 uM. In kind it is toxicity, cell-based. Particulars: hepg2, 10 µM.
Data set [22] is described as follows: Toxicity in C57BL/6 mouse infected with AAV-Hepatitis B virus assessed as change in body weight at 15 mg/kg, po bid for 56 days followed by induction of compound washout period for 14 days. In kind it is organism-based. To be noted: in vivo, 1680 h, time 70 day.
The nature of data set [23]: AUC (infinity) in Sprague-Dawley rat at 1 mg/kg, iv by LC-MS/MS analysis. The data set is classed as ADME, organism-based. To be noted: in vivo. A digest of the protocol: as §1
Data set [24] is described as follows: AUC (infinity) in Cynomolgous monkey at 1 mg/kg, iv by LC-MS/MS analysis. To be noted: cynomolgus monkey, in vivo. In kind it is ADME, organism-based, Macaca fascicularis. A digest of the protocol: as §1
The nature of data set [25]: Cytotoxicity against human HepG2.117 cells assessed as cell viability upto 50 uM. In kind it is toxicity, cell-based. To be noted: hepg2.117, 50 µM.
Data set [26] in a line: Plasma protein binding in Cynomolgous monkey at 1 uM incubated for 4 to 24 hrs by equilibrium dialysis method. Particulars: cynomolgus monkey, time 4-24 hrs, read-out: PPB (converted). The data set is classed as ADME, cell-free, Macaca fascicularis. A digest of the protocol: as §4
A short description of data set [27]: Oral bioavailability in C57BL/6J mouse at 5 mg/kg by LC-MS/MS analysis. In kind it is ADME, organism-based. To be noted: in vivo. A digest of the protocol:
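Fasted male C57BL6 mice, Sprague–Dawley rats, beagle dogs, cynomolgus monkeys; single IV dose 1 mg/kg or PO solution 5 mg/kg in 80% PEG 400 in water; plasma concentrations measured, noncompartmental analysis with nominal doses and times; F from PO vs IV AUC.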

Data set [28] in a line: Ratio of drug concentration in blood to plasma in rat at 5 uM incubated for 60 mins. The data set is classed as ADME, cell-free. A digest of the protocol: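 Compound at 5 μM in whole blood of each species, 37 ± 1 °C for 60 min; blood-to-plasma ratio and red blood cell partitioning determined.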
Data set [29] deals with Cytochrome P450 3A4 (Homo sapiens, UniProt P08684). As to the kind of experiment: Induction of CYP3A4 (unknown origin) in human hepatocytes upto 30 uM. The data set is classed as ADME, cell-based, Hepatocyte.
Chain of Cytochrome P450 3A4 (P08684 whole entry): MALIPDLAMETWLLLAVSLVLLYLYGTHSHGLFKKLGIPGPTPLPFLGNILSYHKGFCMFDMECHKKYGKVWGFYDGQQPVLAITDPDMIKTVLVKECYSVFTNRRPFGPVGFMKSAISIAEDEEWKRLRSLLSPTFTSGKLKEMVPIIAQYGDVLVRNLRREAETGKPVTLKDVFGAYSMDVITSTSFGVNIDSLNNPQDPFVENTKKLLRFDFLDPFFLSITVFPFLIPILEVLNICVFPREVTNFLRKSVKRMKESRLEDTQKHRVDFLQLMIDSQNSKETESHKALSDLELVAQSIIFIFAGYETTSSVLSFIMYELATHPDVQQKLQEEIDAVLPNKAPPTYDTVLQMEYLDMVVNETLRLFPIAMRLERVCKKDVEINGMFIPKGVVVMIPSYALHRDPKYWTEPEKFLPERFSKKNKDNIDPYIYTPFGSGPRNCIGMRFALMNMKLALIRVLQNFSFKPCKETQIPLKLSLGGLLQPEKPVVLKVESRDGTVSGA

Calls of active or inactive are those of the source. No cut-off for these calls is given here. A value given as a limit tells only on which side of the number the result lay.

Chain of Organic anion transporter 3 (Q8TCC7 whole entry): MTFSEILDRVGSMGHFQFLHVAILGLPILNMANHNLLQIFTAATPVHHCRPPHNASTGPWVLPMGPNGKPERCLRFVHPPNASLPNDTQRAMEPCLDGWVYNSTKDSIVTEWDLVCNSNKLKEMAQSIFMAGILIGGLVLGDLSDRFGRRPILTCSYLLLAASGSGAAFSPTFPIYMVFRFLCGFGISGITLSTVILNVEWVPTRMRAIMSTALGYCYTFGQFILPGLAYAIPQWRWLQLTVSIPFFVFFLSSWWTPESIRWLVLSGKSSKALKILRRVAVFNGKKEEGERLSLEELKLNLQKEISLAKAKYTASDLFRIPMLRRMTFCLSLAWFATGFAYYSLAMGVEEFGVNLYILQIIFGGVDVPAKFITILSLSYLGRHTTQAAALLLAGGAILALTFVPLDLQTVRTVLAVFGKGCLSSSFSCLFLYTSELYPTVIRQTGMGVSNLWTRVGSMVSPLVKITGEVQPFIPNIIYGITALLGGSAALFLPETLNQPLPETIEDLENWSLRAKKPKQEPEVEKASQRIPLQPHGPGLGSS

What is called Papp A→B is how fast a substance crosses the layer from the apical side. For the compound `C#CC1(N(COP(=O)([O-])[O-])C(=O)C(=O)c2c(C)c(C(=O)Nc3ccc(F)c(C#N)c3)n(C)c2C)COC1.[Na+].[Na+]`, the fraction unbound at 2 µM in [1] is 0.025. For the same compound, the Papp A→B at 1 h, 2 µM in [2] turned out to be 4.6 ×10⁻⁶ cm/s. Further, in [3], the Drug metabolism entry is “metabolite_detected”.
Broadly, the AUC(0-inf) is the area under the concentration-time curve extrapolated to infinity. By Cmax is commonly meant the peak of the concentration-time curve. Broadly, the Tmax is the time from dosing to the highest level. One may read the EC50 as the concentration needed to bring the measured effect to its halfway point. For orientation: clearance means the rate of elimination divided by the concentration. The term half-life denotes how long it takes for the measured level to halve. The term IC50 denotes the concentration needed to halve the response being measured. Regarding `C#CC1(NC(=O)C(=O)c2c(C)c(C(=O)Nc3ccc(F)c(C#N)c3)n(C)c2C)COC1`, the AUC(0-inf) was determined as 8720 ng·h/mL in data set [4]; 7990 ng·h/mL in data set [5]; 8520 ng·h/mL in [6]; 1390 ng·h/mL in data set [14]; 2780 ng·h/mL in [23]; 2240 ng·h/mL in [24]. In addition, in data set [7], the Cmax turned out to be 490 ng/mL. Besides, the Tmax in data set [8] came out at 1 h; in [17], 2.17 h. Also, the Vd in [9] was determined as 0.5 L/kg; in data set [16] it was 1.03 L/kg. Besides, the EC50 was 70 nM in [10] and 0.63 nM in data set [18]. For the same compound, the result in data set [11] was inactive. In [12], this compound yielded a clearance of 7.89 mL/min/kg. Moreover, the Activity entry is on record as “Non-toxic” in data set [13]; “Non-toxic” in data set [21]; “Non-toxic” in data set [22]; “Non-toxic” in [25]; “Not_active” in data set [29]. The figures for the fraction unbound at 1 µM in [15] and in data set [26] were 0.354 and 0.284, respectively. The compound further had a half-life in data set [19] of 2.17 h. In addition, the IC50 in data set [20] is > 11800 nM. Further, the bioavailability in data set [27] was found to be 115%. Further, in data set [28], the blood plasma ratio at 1 h, 5 µM came to 0.72.

Source of the values: ChEMBL document CHEMBL6092224, “The Discovery and Preclinical Profile of ALG-000184, a Prodrug of the Potent Hepatitis B Virus Capsid Assembly Modulator ALG-001075” (J Med Chem, 2024).
